Assay results published in ChEMBL document CHEMBL3272259, “Nitroimidazoles with antibacterial activity against Neisseria gonorrhoeae” (1977).
Converted amounts (≈) assume the structure as drawn. The source made the active and inactive calls. No cut-off for these calls is given here.

Experiments:
Clostridium perfringens = experiment: Antibacterial activity against Clostridium perfringens ATCC 13124 after 24 hrs by ten-fold serial dilution method; assay type: functional; settings: ATCC 13124, 24 h
Method in brief: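 Grown in Fluid Thioglycollate Broth and incubated 24 h at 37 °C. Growth was checked by eye after incubation. MIC was taken as the lowest concentration, in μg/mL, that prevented visible growth.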

Bacteroides fragilis = experiment: Antibacterial activity against Bacteroides fragilis ATCC 23745 after 24 hrs by ten-fold serial dilution method; assay type: functional; settings: ATCC 23745, 24 h
Method in brief: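 Grown in Fluid Thioglycollate Broth and incubated 24 h at 37 °C. Growth was read by eye, and the MIC (µg/mL) is the lowest concentration that prevented visible growth.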

Neisseria gonorrhoeae = experiment: Antibacterial activity against Neisseria gonorrhoeae ATCC 19424 after 48 hrs by ten-fold serial dilution method; assay type: functional; settings: ATCC 19424, 48 h
Method in brief: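 Tested on chocolate agar made from GC agar base with hemoglobin and Supplement C, incubated 48 h at 37 °C. Plates were checked visually, and the MIC (µg/mL) is the lowest concentration with no visible growth.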

Trichomonas vaginalis = experiment: Antibacterial activity against Trichomonas vaginalis ATCC 30001 after 48 hrs by ten-fold serial dilution method; assay type: functional; settings: ATCC 30001, 48 h
Method in brief: (§1)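 Trichomonads were cultured in Diamond medium with 5% serum and incubated 48 h at 37 °C. Cultures were examined microscopically for motile cells, and the MIC (µg/mL) is the lowest concentration giving no motile organisms.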

Tritrichomonas foetus = experiment: Antibacterial activity against Tritrichomonas foetus 1002-96-27 after 48 hrs by ten-fold serial dilution method; assay type: functional; settings: 1002-96-27, 48 h; method in brief: as §1
Pentatrichomonas hominis = experiment: Antibacterial activity against Pentatrichomonas hominis ATCC 30000 after 48 hrs by ten-fold serial dilution method; assay type: functional; settings: ATCC 30000, 48 h; method in brief: as §1
Candida albicans = experiment: Antifungal activity against Candida albicans; assay type: functional, organism-based

| Compound | MIC (Clostridium perfringens) [µg/mL] | MIC (Bacteroides fragilis) [µg/mL] | MIC (Neisseria gonorrhoeae) [µg/mL] | MIC (Trichomonas vaginalis) [µg/mL] | MIC (Tritrichomonas foetus) [µg/mL] | MIC (Pentatrichomonas hominis) [µg/mL] | Activity (Candida albicans) |
| --- | --- | --- | --- | --- | --- | --- | --- |
| Cn1c([N+](=O)[O-])cnc1S(=O)(=O)CCC(=O)O | > 100 | > 100 | 100 (≈ 380 µM) | 100 (≈ 380 µM) | 100 (≈ 380 µM) | 100 (≈ 380 µM) | inactive |
| Cn1c([N+](=O)[O-])cnc1SCCCCCCCC(=O)O | 0.1 (≈ 0.332 µM) | 10 (≈ 33.2 µM) | 0.1 (≈ 0.332 µM) | 1 (≈ 3.32 µM) | 1 (≈ 3.32 µM) | 1 (≈ 3.32 µM) | inactive |
| Cn1c([N+](=O)[O-])cnc1[S+]([O-])CCOc1ccc(C#N)cc1 (stereo not given) | > 100 | 100 (≈ 312 µM) | 100 (≈ 312 µM) | 10 (≈ 31.2 µM) | 100 (≈ 312 µM) | 100 (≈ 312 µM) | inactive |
| Cn1c([N+](=O)[O-])cnc1SCCC(=O)O | 10 (≈ 43.2 µM) | 10 (≈ 43.2 µM) | 10 (≈ 43.2 µM) | 10 (≈ 43.2 µM) | 10 (≈ 43.2 µM) | 10 (≈ 43.2 µM) | inactive |
| Cn1c([N+](=O)[O-])cnc1SCCOc1ccc([N+](=O)[O-])cc1 | 100 (≈ 308 µM) | 100 (≈ 308 µM) | > 100 | 10 (≈ 30.8 µM) | 100 (≈ 308 µM) | 1 (≈ 3.08 µM) | inactive |
| Cn1c([N+](=O)[O-])cnc1SCCCCOc1ccc(C(=O)O)cc1 | 10 (≈ 28.5 µM) | 10 (≈ 28.5 µM) | 100 (≈ 285 µM) | 1 (≈ 2.85 µM) | 1 (≈ 2.85 µM) | 1 (≈ 2.85 µM) | inactive |
| Cn1c([N+](=O)[O-])cnc1[S+]([O-])CCCCC(=O)O (stereo not given) | > 100 | 100 (≈ 363 µM) | 100 (≈ 363 µM) | 100 (≈ 363 µM) | > 100 | 100 (≈ 363 µM) | inactive |
| Cn1c([N+](=O)[O-])cnc1SCCCCCCCCCCC(=O)O | 10 (≈ 29.1 µM) | 10 (≈ 29.1 µM) | 0.1 (≈ 0.291 µM) | 10 (≈ 29.1 µM) | 10 (≈ 29.1 µM) | 10 (≈ 29.1 µM) | inactive |
| Br.Cn1ccnc1SCCOc1ccc(Br)cc1 | > 100 | 100 | 100 | > 100 | > 100 | > 100 | inactive |
| Cn1ccnc1SCCOc1ccc(C(=O)O)cc1 | > 100 | > 100 | > 100 | > 100 | > 100 | > 100 | inactive |
| Cn1c([N+](=O)[O-])cnc1SCCCCCCOc1ccc(C(=O)O)cc1 | 10 (≈ 26.4 µM) | 1 (≈ 2.64 µM) | 0.1 (≈ 0.264 µM) | 1 (≈ 2.64 µM) | 1 (≈ 2.64 µM) | 1 (≈ 2.64 µM) | inactive |
| Br.Cn1ccnc1SCCOc1ccc([N+](=O)[O-])cc1 | > 100 | > 100 | 100 | > 100 | > 100 | > 100 | inactive |
| Cn1c([N+](=O)[O-])cnc1[S+]([O-])CCCCCCCCCCC(=O)O (stereo not given) | > 100 | > 100 | 100 (≈ 278 µM) | 10 (≈ 27.8 µM) | 100 (≈ 278 µM) | 100 (≈ 278 µM) | inactive |
| Cn1c([N+](=O)[O-])cnc1SCCCCCCCCC(=O)O | 10 (≈ 31.7 µM) | 10 (≈ 31.7 µM) | 0.1 (≈ 0.317 µM) | 10 (≈ 31.7 µM) | 10 (≈ 31.7 µM) | 10 (≈ 31.7 µM) | inactive |
| Cn1c([N+](=O)[O-])cnc1SCCCCCCC(=O)O | 1 (≈ 3.48 µM) | 1 (≈ 3.48 µM) | 0.1 (≈ 0.348 µM) | 1 (≈ 3.48 µM) | 10 (≈ 34.8 µM) | 1 (≈ 3.48 µM) | inactive |
